Measured values published in ChEMBL document CHEMBL4052588, “Design of a Biased Potent Small Molecule Inhibitor of the Bromodomain and PHD Finger-Containing (BRPF) Proteins Suitable for Cellular and in Vivo Studies” (J Med Chem, 2017).

Experiments:
[1] = molecular target: T1, Bromodomain and PHD finger-containing protein 3 (Homo sapiens) (UniProt Q9ULD4)
T1 sequence (whole entry): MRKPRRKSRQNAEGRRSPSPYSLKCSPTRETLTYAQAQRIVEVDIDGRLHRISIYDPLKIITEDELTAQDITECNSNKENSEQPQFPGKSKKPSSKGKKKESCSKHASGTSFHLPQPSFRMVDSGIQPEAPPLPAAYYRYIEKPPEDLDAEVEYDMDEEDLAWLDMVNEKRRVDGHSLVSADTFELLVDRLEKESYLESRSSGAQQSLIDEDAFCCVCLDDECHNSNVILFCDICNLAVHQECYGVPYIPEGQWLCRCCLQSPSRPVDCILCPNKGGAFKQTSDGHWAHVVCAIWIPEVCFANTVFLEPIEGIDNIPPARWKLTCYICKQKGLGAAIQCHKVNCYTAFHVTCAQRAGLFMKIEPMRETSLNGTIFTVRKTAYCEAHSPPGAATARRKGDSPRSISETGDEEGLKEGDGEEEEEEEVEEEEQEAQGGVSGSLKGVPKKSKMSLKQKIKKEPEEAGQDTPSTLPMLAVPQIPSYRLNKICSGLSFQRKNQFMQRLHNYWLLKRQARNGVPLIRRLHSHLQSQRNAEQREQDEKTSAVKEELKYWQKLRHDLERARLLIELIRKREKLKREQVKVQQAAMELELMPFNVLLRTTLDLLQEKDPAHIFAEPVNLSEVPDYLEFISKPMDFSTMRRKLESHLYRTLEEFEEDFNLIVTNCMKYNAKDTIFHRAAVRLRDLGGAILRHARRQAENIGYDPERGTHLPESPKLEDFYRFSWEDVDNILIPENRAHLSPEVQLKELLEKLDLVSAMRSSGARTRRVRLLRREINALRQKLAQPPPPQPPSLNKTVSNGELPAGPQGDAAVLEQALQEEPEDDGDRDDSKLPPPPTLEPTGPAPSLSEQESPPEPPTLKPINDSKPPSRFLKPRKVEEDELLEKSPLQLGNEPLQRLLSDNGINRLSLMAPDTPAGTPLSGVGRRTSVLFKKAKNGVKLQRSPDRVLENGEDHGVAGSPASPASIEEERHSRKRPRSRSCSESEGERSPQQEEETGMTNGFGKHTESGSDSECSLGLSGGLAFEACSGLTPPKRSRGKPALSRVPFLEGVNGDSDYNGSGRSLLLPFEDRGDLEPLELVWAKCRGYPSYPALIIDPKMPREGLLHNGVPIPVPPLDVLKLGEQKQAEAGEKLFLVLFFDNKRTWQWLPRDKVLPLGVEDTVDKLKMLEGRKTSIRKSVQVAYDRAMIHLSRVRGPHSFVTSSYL

[2] = molecular target: T2, Peregrin (Homo sapiens) (UniProt P55201)
T2 sequence (whole entry): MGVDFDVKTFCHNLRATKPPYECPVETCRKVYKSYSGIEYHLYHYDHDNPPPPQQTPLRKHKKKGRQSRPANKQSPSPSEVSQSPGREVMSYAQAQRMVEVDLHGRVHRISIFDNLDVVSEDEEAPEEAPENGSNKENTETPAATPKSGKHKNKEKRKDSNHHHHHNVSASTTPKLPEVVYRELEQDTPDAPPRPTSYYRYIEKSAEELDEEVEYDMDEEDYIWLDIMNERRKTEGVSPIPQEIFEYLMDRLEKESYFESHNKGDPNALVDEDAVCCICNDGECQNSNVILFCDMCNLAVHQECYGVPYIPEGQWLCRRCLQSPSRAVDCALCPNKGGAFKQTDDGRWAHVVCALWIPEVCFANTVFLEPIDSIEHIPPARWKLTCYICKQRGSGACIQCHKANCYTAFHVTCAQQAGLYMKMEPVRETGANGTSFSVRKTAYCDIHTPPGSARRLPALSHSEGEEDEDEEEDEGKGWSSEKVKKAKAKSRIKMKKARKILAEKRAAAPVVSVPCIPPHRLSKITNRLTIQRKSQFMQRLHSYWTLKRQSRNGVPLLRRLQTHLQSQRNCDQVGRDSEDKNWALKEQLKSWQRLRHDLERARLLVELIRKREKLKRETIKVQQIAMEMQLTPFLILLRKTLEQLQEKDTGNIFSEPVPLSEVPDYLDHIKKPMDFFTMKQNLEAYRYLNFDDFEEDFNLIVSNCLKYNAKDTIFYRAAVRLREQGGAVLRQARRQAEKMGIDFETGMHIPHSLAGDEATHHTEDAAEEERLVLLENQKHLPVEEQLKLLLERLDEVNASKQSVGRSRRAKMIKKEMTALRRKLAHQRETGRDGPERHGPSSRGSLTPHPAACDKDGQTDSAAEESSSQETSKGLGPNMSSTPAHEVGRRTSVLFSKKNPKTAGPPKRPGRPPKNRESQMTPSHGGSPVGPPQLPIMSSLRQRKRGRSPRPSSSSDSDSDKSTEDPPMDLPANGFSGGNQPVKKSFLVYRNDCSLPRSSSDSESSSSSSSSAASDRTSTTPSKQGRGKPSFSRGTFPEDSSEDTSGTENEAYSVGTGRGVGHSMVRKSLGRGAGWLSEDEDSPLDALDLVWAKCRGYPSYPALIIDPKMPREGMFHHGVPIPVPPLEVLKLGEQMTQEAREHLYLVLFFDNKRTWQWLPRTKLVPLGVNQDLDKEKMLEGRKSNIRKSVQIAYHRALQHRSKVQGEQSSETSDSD

[3] = Oral bioavailability in CD-1 mouse at 3 mg/kg; format: ADME, organism-based; conditions: in vivo
How it was run: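 Female CD-1 mice (n = 3), single dosing: intravenous 1.0 mg/kg, or oral 3.0 mg/kg given as a suspension. Blood levels were followed over time to derive clearance, volume of distribution, elimination half-life, Cmax, Tmax, AUC0−∞, oral bioavailability and fraction absorbed.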

[4] = tested on: ASPC1; experiment: Growth inhibition of human AsPC1 cells after 72 hrs; format: functional; conditions: ASPC1, 72 h
[5] = tested on: SK-CO-1; experiment: Growth inhibition of human SKCO1 cells after 72 hrs; format: functional; conditions: SK-CO-1, 72 h
[6] = tested on: SW948; experiment: Growth inhibition of human SW948 cells after 72 hrs; format: functional; conditions: SW948, 72 h
[7] = tested on: NOMO-1; experiment: Growth inhibition of human NOMO1 cells after 72 hrs; format: functional; conditions: NOMO-1, 72 h
[8] = Growth inhibition of human QGP1 cells after 72 hrs; format: functional; conditions: QGP-1, 72 h
[9] = tested on: HCC1187; experiment: Growth inhibition of human HCC1187 cells after 72 hrs; format: functional; conditions: HCC1187, 72 h
[10] = molecular target: T3, Bromodomain and PHD finger-containing protein 3 (Homo sapiens, UniProt Q9ULD4); experiment: Inhibition of human His tagged BRPF3 incubated for 30 mins followed by addition of biotinylated peptide and further incubation for 30 mins measured by AlphaScreen assay
T3 sequence (Q9ULD4 whole entry): T1 sequence (whole entry)
How it was run: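 AlphaScreen biochemical readout of bromodomain inhibition, giving an IC50. Compound series were made by serial dilution of a 100 mM DMSO stock. […] Differences under 2-fold are treated as not significant.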

[11] = molecular target: Chromatin remodeling regulator CECR2 (Homo sapiens, UniProt Q9BXF3); experiment: Inhibition of human CECR2 expressed in Escherichia coli BL21 after 1 hr by BROMOscan assay
Chain of Chromatin remodeling regulator CECR2 (Q9BXF3 whole entry): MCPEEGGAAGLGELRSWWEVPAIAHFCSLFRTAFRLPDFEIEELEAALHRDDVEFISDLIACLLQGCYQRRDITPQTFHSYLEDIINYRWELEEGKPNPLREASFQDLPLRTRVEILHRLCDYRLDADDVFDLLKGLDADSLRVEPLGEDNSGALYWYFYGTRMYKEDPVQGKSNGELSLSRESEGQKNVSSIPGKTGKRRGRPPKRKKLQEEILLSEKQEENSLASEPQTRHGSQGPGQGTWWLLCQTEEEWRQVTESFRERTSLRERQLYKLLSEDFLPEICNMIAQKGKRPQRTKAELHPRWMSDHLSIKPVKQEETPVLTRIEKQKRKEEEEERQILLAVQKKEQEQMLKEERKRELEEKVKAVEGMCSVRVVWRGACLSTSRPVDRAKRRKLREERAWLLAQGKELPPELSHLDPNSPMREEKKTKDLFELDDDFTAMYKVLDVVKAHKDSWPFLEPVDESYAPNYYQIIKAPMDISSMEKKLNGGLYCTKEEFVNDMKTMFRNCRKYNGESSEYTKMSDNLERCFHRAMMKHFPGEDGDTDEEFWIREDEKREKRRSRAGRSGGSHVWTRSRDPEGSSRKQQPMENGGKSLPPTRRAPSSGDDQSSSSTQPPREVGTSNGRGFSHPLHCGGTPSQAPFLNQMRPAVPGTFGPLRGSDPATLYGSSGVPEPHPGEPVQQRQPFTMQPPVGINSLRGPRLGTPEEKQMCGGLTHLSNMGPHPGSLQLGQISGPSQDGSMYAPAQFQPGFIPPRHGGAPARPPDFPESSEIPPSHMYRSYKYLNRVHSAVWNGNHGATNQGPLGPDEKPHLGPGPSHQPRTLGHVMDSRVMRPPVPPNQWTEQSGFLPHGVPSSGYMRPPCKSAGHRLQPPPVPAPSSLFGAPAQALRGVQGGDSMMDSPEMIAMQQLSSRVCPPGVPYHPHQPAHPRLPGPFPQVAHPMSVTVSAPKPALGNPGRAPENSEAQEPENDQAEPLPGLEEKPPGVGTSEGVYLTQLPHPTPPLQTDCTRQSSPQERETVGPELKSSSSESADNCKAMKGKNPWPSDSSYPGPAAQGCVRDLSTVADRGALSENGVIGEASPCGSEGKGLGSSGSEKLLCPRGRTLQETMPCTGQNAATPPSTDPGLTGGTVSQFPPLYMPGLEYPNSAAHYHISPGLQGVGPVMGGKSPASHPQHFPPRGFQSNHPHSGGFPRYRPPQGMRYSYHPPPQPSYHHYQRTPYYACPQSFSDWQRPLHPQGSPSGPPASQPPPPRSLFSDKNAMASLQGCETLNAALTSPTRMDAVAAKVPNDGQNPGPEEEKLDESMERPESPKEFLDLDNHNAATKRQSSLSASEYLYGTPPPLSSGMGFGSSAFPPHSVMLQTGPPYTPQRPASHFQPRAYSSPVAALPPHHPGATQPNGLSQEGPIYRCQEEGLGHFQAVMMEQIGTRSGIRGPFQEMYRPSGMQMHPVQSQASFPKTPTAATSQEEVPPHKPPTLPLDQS

## Cc1cc(C#N)ccc1S(=O)(=O)Nc1ccc2c(ccc(=O)n2C)c1
[1]
  ΔTm: 2.4 °C
[2]
  ΔTm: 6.5 °C

## Cn1c(=O)ccc2cc(NS(=O)(=O)c3ccc(C#N)c(Cl)c3)ccc21
[2]
  ΔTm: 4.3 °C

## Cc1cc2cc(NS(=O)(=O)c3ccc(C#N)cc3)ccc2n(C)c1=O
[3]
  bioavailability: 49%
[4]
  GI50: 1 to 10 µM
[5]
  GI50: 1 to 10 µM
[1]
  ΔTm: 4.5 °C
[6]
  GI50: 1 to 10 µM
[7]
  GI50: 4.6 µM
[8]
  GI50: 1 to 10 µM
[9]
  GI50: 1 to 10 µM
[10]
  IC50: 2 µM

## CCc1cc2cc(NS(=O)(=O)c3ccc(C#N)cc3)ccc2n(CC)c1=O
[11]
  IC50: > 100 µM
